Laboratory results: ChEMBL document CHEMBL2010675, “Discovery of GS-9451: an acid inhibitor of the hepatitis C virus NS3/4A protease” (Bioorg Med Chem Lett, 2012)
≈ marks a conversion by molar mass, not a printed value.

Columns and labels:
[1] = Permeability from apical to basolateral side in human Caco2 cells; type: ADME, cell-based; conditions: Caco-2, read-out: permeability
[2] = Thermodynamic solubility of the compound at pH 2.2; type: physicochemical; conditions: buffer; for solubility thermodynamic: read-out: Therm_solubility
[3] = Oral bioavailability in rat at 4 mg/kg; type: ADME, organism-based; conditions: in vivo
[4] = Half life in rat microsomes; type: ADME, Microsome
Cynomolgus monkey = experiment: AUC in cynomolgus monkey at 4 mg/kg, po; type: ADME, organism-based, Macaca fascicularis, Plasma; set-up: dose 4 mg/kg, route oral; conditions: in vivo
How it was run: (§1)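 Dosed at 1.0 mg/kg iv and 4.0 mg/kg po; plasma drug levels followed to derive iv t1/2, oral AUC, clearance, Vdss and oral bioavailability (F).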

[5] = Clearance in rat at 1 mg/kg, iv and 4 mg/kg, po; type: ADME, organism-based; conditions: in vivo
[6] = biological target: Multidrug resistance-associated protein 1 (Homo sapiens, UniProt P33527); experiment: Inhibition of MRP1
Sequence of Multidrug resistance-associated protein 1 (P33527 whole entry): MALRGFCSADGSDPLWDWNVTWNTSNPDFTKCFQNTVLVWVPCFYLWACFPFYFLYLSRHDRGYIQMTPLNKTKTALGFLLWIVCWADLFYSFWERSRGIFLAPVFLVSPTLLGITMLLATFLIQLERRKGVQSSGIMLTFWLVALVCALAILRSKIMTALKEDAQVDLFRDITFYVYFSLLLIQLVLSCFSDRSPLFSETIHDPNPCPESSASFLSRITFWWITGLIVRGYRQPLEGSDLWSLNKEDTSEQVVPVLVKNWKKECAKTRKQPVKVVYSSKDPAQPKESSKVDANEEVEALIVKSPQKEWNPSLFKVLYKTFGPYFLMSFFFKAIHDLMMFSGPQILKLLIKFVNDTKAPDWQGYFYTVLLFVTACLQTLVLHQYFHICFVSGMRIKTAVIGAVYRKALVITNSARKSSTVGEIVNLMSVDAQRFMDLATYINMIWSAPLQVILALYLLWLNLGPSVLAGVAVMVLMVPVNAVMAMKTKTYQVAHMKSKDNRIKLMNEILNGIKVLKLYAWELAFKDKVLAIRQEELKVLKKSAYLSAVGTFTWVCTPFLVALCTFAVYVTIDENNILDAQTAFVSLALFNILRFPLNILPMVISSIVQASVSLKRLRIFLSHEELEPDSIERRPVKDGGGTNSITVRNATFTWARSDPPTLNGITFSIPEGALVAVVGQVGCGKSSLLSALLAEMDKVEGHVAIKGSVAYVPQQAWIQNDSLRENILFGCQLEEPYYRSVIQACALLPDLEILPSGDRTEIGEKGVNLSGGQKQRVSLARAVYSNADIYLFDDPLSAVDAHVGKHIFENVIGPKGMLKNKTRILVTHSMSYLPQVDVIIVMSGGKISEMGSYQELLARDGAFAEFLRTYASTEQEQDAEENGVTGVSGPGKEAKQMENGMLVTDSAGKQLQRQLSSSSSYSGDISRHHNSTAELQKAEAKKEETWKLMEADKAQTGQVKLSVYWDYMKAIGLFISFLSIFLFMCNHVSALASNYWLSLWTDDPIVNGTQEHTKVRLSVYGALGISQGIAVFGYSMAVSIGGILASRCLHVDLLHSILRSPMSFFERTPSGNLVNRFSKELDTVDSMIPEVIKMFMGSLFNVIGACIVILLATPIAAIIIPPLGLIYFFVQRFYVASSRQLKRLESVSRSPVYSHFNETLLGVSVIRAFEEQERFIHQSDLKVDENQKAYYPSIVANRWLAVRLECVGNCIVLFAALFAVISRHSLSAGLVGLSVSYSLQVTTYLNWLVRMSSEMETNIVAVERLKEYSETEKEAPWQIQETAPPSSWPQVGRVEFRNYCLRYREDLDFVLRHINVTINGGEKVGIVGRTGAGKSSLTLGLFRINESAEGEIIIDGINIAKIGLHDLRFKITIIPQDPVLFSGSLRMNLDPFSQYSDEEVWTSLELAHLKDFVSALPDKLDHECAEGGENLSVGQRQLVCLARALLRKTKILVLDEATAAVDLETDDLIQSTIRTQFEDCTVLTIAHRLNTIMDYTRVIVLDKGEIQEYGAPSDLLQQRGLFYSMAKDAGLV

[7] = Selectivity for hepatitis C virus NS3/4A protease over human cathepsin L
[8] = Cmax in cynomolgus monkey at 4 mg/kg, po; type: ADME, organism-based, Macaca fascicularis; set-up: dose 4 mg/kg, route oral; conditions: in vivo
[9] = Fraction unbound in human plasma; type: ADME, cell-free
[10] = biological target: T1, Broad substrate specificity ATP-binding cassette transporter ABCG2 (Homo sapiens, UniProt Q9UNQ0); experiment: Inhibition of BCRP; type: ADME
T1 sequence (Q9UNQ0 whole entry): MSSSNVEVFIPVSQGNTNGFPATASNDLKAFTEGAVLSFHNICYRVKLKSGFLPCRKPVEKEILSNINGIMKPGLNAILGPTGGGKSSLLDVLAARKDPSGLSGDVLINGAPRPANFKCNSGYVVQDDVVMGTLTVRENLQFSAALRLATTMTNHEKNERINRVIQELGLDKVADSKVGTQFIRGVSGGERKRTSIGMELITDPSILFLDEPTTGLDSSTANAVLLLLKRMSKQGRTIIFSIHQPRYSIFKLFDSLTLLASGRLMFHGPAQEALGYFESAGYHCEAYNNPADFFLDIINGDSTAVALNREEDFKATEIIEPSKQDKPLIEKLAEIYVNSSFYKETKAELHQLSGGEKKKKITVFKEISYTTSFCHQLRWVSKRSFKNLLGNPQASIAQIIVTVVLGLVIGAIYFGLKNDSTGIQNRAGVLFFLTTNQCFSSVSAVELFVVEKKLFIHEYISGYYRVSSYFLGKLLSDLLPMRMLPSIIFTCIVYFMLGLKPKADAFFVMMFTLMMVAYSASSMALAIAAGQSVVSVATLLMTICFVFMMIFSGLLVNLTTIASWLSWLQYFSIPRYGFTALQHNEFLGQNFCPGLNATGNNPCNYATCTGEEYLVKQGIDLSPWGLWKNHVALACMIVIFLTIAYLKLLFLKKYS

[11] = Half life in dog at 1 mg/kg, iv; type: ADME, organism-based, Canis lupus familiaris; set-up: dose 1 mg/kg, route intravenous; conditions: in vivo; how it was run: as §1
[12] = Volume of distribution at steady state in rat at 1 mg/kg, iv and 4 mg/kg, po; type: ADME, organism-based; conditions: in vivo, read-out: Vdss
[13] = Cmax in rat at 4 mg/kg, po; type: ADME, organism-based; set-up: dose 4 mg/kg, route oral; conditions: in vivo
[14] = Oral bioavailability in cynomolgus monkey at 4 mg/kg; type: ADME, organism-based, Macaca fascicularis; conditions: in vivo; how it was run: as §1
[15] = Half life in dog microsomes; type: ADME, Canis lupus familiaris, Microsome
[16] = Clearance in cynomolgus monkey at 1 mg/kg, iv and 4 mg/kg, po; type: ADME, organism-based, Macaca fascicularis; conditions: in vivo; how it was run: as §1
[17] = biological target: ATP-binding cassette sub-family C member 2 (Homo sapiens, UniProt Q92887); experiment: Inhibition of MRP2
Sequence of ATP-binding cassette sub-family C member 2 (Q92887 whole entry): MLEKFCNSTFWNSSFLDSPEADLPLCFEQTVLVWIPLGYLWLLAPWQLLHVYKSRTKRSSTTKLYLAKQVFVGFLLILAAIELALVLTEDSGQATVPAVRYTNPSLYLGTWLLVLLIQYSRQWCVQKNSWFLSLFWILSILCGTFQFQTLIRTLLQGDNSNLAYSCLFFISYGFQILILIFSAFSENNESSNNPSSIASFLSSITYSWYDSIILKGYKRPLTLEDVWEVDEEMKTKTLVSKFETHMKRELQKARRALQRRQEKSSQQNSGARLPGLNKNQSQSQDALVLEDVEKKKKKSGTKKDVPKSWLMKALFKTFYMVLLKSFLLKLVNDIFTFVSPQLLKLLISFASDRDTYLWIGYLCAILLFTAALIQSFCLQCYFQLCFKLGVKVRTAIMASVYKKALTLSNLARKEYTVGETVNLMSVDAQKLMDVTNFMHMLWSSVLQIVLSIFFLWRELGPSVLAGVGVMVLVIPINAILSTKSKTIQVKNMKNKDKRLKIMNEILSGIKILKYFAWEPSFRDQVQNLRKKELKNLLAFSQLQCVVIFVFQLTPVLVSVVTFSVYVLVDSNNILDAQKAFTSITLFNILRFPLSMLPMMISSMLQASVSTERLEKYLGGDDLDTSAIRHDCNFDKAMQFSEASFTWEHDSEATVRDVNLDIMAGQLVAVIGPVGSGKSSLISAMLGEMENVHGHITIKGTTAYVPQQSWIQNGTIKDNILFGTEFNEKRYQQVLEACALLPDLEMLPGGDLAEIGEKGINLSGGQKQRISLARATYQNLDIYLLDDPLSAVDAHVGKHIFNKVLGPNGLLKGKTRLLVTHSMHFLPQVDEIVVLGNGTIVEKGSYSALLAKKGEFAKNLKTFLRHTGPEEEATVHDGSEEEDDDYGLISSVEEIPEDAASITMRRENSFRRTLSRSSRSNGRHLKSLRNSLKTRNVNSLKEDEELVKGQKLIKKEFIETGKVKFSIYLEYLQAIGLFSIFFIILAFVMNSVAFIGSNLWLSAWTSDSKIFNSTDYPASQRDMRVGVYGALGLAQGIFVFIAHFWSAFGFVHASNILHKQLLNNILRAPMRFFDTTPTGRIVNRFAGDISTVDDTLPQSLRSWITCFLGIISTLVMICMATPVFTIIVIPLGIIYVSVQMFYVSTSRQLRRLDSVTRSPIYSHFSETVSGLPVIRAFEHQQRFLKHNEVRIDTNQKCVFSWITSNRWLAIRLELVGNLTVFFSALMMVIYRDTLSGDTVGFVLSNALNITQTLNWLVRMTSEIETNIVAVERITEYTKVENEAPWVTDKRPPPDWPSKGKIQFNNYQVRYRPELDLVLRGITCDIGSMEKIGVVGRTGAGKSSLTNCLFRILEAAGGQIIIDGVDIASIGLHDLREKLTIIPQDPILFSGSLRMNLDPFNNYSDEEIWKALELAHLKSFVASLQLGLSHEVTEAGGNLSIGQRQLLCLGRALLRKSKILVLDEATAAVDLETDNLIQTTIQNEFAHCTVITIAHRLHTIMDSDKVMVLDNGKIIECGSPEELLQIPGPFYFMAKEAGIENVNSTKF

[18] = Half life in human microsomes; type: ADME, Microsome
[19] = Permeability from basolateral to apical side in human Caco2 cells; type: ADME, cell-based; conditions: Caco-2, read-out: permeability
Hepatitis C virus [20] = experiment: Antiviral activity against Hepatitis C virus genotype 1a infected in human assessed as log decrease in viral RNA level at 200 mg, po for 3 days; type: functional, Hepacivirus hominis, subtype 1a
[21] = Plasma concentration in human at 300 mg after 24 hrs
[22] = Half life in cynomolgus monkey microsomes; type: ADME, Macaca fascicularis, Microsome
[23] = Cmax in dog at 4 mg/kg, po; type: ADME, organism-based, Canis lupus familiaris; set-up: dose 4 mg/kg, route oral; conditions: in vivo
Rattus norvegicus = experiment: AUC in rat at 4 mg/kg, po; type: ADME, organism-based, Plasma; set-up: dose 4 mg/kg, route oral; conditions: in vivo
[24] = Drug excretion in rat bile at 1 mg/kg, iv; type: ADME, organism-based; set-up: dose 1 mg/kg, route intravenous; conditions: read-out: Drug excretion
How it was run: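 Bile-duct cannulated rats given drug intravenously; bile collected and the fraction of total dose recovered as parent compound and as glucuronide conjugates measured.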

[25] = Clearance in dog at 1 mg/kg, iv and 4 mg/kg, po; type: ADME, organism-based, Canis lupus familiaris; conditions: in vivo; how it was run: as §1
Canis familiaris = experiment: AUC in dog at 4 mg/kg, po; type: ADME, organism-based, Canis lupus familiaris, Plasma; set-up: dose 4 mg/kg, route oral; conditions: in vivo; how it was run: as §1
[26] = Fraction unbound in cynomolgus monkey plasma; type: ADME, cell-free, Macaca fascicularis
Hepatitis C virus [27] = experiment: Inhibition of Hepatitis C virus genotype 1b NS3/4A protease; set-up: species or system Hepatitis C virus subtype 1b
Hepatitis C virus [28] = experiment: Antiviral activity against Hepatitis C virus genotype 1b infected in human Huh cells by luciferase reporter gene based replicon assay; type: functional, organism-based, Hepacivirus hominis
How it was run: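 EC50 from a cell-based assay in Huh-luc cells carrying a subgenomic HCV genotype 1b replicon, with luciferase reporter read-out.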

[29] = Volume of distribution at steady state in dog at 1 mg/kg, iv and 4 mg/kg, po; type: ADME, organism-based, Canis lupus familiaris; conditions: in vivo, read-out: Vdss; how it was run: as §1
[30] = Inhibition of p-glycoprotein
[31] = Half life in rat at 1 mg/kg, iv; type: ADME, organism-based; set-up: dose 1 mg/kg, route intravenous; conditions: in vivo
[32] = Selectivity for hepatitis C virus NS3/4A protease over human proteinase 3
[33] = Selectivity for hepatitis C virus NS3/4A protease over human cathepsin D
[34] = Volume of distribution at steady state in cynomolgus monkey at 1 mg/kg, iv and 4 mg/kg, po; type: ADME, organism-based, Macaca fascicularis; conditions: in vivo, read-out: Vdss; how it was run: as §1
[35] = Fraction unbound in dog plasma; type: ADME, cell-free, Canis lupus familiaris
[36] = Selectivity for hepatitis C virus NS3/4A protease over human leukocyte elastase
Hepatitis C virus [37] = experiment: Antiviral activity against Hepatitis C virus genotype 1a infected in human assessed as log decrease in viral RNA level at 60 mg, po for 3 days; type: functional, Hepacivirus hominis, subtype 1a
[38] = Elimination half life in human at 10 to 1000 mg; conditions: in vivo, read-out: beta t1/2 (converted)
[39] = Thermodynamic solubility of the compound at pH 7.3; type: physicochemical; conditions: buffer, read-out: Therm_solubility
Hepatitis C virus [40] = experiment: Antiviral activity against Hepatitis C virus genotype 1a infected in human assessed as log decrease in viral RNA level at 400 mg, po for 3 days; type: functional, Hepacivirus hominis, subtype 1a
[41] = Inhibition of cytochrome P450 up to 25 uM; type: ADME
[42] = Half life in cynomolgus monkey at 1 mg/kg, iv; type: ADME, organism-based, Macaca fascicularis; set-up: dose 1 mg/kg, route intravenous; conditions: in vivo; how it was run: as §1
[43] = Fraction unbound in rat plasma; type: ADME, cell-free
[44] = Oral bioavailability in dog at 4 mg/kg; type: ADME, organism-based, Canis lupus familiaris; conditions: in vivo; how it was run: as §1
[45] = biological target: Voltage-gated inwardly rectifying potassium channel KCNH2 (Homo sapiens, UniProt Q12809); experiment: Inhibition of human Erg up to 25 uM
Sequence of Voltage-gated inwardly rectifying potassium channel KCNH2 (Q12809 whole entry): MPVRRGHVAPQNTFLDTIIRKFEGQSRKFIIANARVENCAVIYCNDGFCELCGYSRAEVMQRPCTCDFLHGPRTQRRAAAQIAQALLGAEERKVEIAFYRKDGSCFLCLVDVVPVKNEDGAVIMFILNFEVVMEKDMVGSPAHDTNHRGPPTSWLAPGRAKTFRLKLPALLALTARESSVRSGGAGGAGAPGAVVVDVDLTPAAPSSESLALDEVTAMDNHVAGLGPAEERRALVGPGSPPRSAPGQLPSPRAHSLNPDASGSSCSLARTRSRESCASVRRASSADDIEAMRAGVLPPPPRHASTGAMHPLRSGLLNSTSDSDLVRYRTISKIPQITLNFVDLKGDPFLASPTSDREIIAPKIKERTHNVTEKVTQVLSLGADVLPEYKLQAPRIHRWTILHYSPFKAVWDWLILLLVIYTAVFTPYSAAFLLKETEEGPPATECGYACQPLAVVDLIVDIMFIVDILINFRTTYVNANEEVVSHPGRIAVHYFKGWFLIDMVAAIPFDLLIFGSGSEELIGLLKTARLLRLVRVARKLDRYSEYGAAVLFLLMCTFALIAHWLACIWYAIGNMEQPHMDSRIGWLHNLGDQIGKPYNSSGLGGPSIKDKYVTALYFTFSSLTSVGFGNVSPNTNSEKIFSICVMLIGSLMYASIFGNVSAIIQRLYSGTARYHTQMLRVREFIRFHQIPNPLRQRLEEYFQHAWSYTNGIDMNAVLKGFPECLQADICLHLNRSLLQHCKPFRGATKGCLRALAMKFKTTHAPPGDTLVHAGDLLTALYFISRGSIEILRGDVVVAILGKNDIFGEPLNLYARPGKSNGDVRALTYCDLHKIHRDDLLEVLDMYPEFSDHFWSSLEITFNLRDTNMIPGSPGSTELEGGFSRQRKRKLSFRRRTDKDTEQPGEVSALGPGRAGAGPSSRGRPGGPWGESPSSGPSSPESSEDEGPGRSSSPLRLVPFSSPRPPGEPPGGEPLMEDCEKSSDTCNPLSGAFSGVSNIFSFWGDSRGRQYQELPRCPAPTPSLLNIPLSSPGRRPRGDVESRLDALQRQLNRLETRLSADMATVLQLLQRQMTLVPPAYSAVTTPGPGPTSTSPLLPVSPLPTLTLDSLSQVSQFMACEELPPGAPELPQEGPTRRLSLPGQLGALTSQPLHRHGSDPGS

CC[C@@H]1C[C@]1(NC(=O)[C@@H]1C[C@@H](Oc2cc(-c3csc(NC(C)C)n3)nc3c(Cl)c(OCCN4CCOCC4)ccc23)CN1C(=O)[C@@H](NC(=O)O[C@@H]1C[C@@H]2C[C@@H]2C1)C(C)(C)C)C(=O)O [VEDROPREVIR]
Papp A→B [1]: 0.8 ×10⁻⁶ cm/s | solubility thermodynamic [2]: 790 µM (≈ 719 µg/mL) | bioavailability [3]: 62% | half-life [4]: > 395 min | AUC (Cynomolgus monkey): 13.1 µM·h | clearance [5]: 73.3 mL/min/kg | IC50 [6]: 14.9 µM | inhibition (INH) [6]: Dose-dependent effect | Selectivity ratio [7]: > 50000 | Cmax [8]: 3.47 µM | fraction unbound [9]: 0.026 | IC50 [10]: 1400 nM | half-life [11]: 252 min | Vd [12]: 2.3 L/kg | Cmax [13]: 576 nM | bioavailability [14]: 49% | half-life [15]: > 395 min | clearance [16]: 4.83 mL/min/kg | IC50 [17]: 12 µM | inhibition (INH) [17]: Dose-dependent effect | half-life [18]: > 395 min | Papp B→A [19]: 8.2 ×10⁻⁶ cm/s | Activity (Hepatitis C virus [20]): 3.2 log10IU/ml | concentration at 24 h [21]: 400 nM | half-life [22]: 79 min | Cmax [23]: 3.94 µM | AUC (Rattus norvegicus): 1410 nM·h | dose excreted [24]: 45% | clearance [25]: 4.33 mL/min/kg | AUC (Canis familiaris): 21.8 µM·h | fraction unbound [26]: 0.016 | IC50 (Hepatitis C virus [27]): 3.2 nM | EC50 (Hepatitis C virus [28]): 2 nM | Vd [29]: 1.15 L/kg | IC50 [30]: 34 µM | inhibition (INH) [30]: Dose-dependent effect | half-life [31]: 37.2 min | Selectivity ratio [32]: > 50000 | Selectivity ratio [33]: > 50000 | Vd [34]: 0.76 L/kg | fraction unbound [35]: 0.026 | Selectivity ratio [36]: > 50000 | Activity (Hepatitis C virus [37]): 0.88 log10IU/ml | half-life [38]: 720 min | solubility thermodynamic [39]: 38 µM (≈ 34.6 µg/mL) | Activity (Hepatitis C virus [40]): 3.6 log10IU/ml | inhibition (INH) [41]: Not Active | half-life [42]: 234 min | fraction unbound [43]: 0.011 | bioavailability [44]: 142% | inhibition (INH) [45]: Not Active

CC[C@@H]1C[C@]1(NC(=O)[C@@H]1C[C@@H](Oc2cc(-c3csc(NC(C)C)n3)nc3c(Cl)c(OC)ccc23)CN1C(=O)[C@@H](NC(=O)O[C@@H]1C[C@@H]2C[C@@H]2C1)C(C)(C)C)C(=O)O
Papp A→B [1]: 7.3 ×10⁻⁶ cm/s | Therm_solubility [2]: Insoluble(BLD) | Papp B→A [19]: 25 ×10⁻⁶ cm/s | IC50 (Hepatitis C virus [27]): 1.4 nM | EC50 (Hepatitis C virus [28]): 9 nM | solubility thermodynamic [39]: 72 µM (≈ 58.4 µg/mL)

CC[C@@H]1C[C@]1(NC(=O)[C@@H]1C[C@@H](Oc2cc(-c3csc(NC(C)C)n3)nc3c(Cl)c(OC)ccc23)CN1C(=O)[C@@H](NC(=O)O[C@@H]1C[C@@H]2[C@H](C1)C2(F)F)C(C)(C)C)C(=O)O
Papp A→B [1]: 6.8 ×10⁻⁶ cm/s | solubility thermodynamic [2]: < 6 µM | Papp B→A [19]: 49 ×10⁻⁶ cm/s | IC50 (Hepatitis C virus [27]): 5 nM | EC50 (Hepatitis C virus [28]): 115 nM | solubility thermodynamic [39]: 9 µM (≈ 7.63 µg/mL)

CC[C@@H]1C[C@]1(NC(=O)[C@@H]1C[C@@H](Oc2cc(-c3csc(NC(C)C)n3)nc3c(Cl)c(OC)ccc23)CN1C(=O)[C@@H](NC(=O)O[C@H]1C[C@@H]2[C@H](C1)C2(F)F)C(C)(C)C)C(=O)O
Papp A→B [1]: 4.5 ×10⁻⁶ cm/s | solubility thermodynamic [2]: 20 µM (≈ 16.9 µg/mL) | Papp B→A [19]: 18 ×10⁻⁶ cm/s | IC50 (Hepatitis C virus [27]): 2.6 nM | EC50 (Hepatitis C virus [28]): 5 nM | solubility thermodynamic [39]: 57 µM (≈ 48.3 µg/mL)
